In paper PMC4521672 (OncoTargets and therapy, 2015):
Where “and” joins values, the source holds several entries; their conditions need not be identical. Equal values may be shown once.

What was measured:
GSTA1 (GST-α) = molecular target: T1, GSTA1 (GST-α) (Homo sapiens, UniProt P08263); test: GST activity assay; format: biochemical; details: read-out: IC50 for inhibition of formation of the CDNB-GSH conjugate in the presence of GST-α; GSTA1 5 μg/mL, pH 6.8, absorption at 355 nm
T1 sequence (P08263 1-222): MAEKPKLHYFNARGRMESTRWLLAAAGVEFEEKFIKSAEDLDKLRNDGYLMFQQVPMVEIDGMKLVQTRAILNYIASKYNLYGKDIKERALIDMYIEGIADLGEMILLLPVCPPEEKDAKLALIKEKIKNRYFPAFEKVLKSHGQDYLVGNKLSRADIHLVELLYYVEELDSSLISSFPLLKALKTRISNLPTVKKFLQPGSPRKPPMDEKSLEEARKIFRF
Method in brief: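 Recombinant human GSTA1 at 5 μg/mL in 0.1 M sodium phosphate, pH 6.8. GSH and CDNB were added from 2.5 mM and 7.5 mM stocks. Test compound was made as a 10 mM ethanol stock, then serially diluted to 10^-2–100 μM to compete with CDNB for conjugation to GSH. After 1–5 min, absorbance read at 355 nm, minus non-enzymatic conjugation. Triplicate runs; IC50 taken from dose–response curves.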

GSTP1 (GST-π) = GSTP1 (GST-π) (Homo sapiens, UniProt P09211); test: GST activity assay; format: biochemical; details: read-out: IC50 for inhibition of formation of the CDNB-GSH conjugate in the presence of GST-π; GSTP1 5 μg/mL, pH 6.8, absorption at 355 nm
C6 glioma tumor = test: In vivo PET imaging of C6 glioma-bearing rat; parameters: species or system Sprague–Dawley rats; details: dynamic PET 0-60 minutes post-injection, intravenous
Method in brief: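 Male Sprague–Dawley rats (8 weeks) stereotactically inoculated in the right hemisphere with 1.0×10^5 C6 cells. Tumours grew 2 weeks to 3–5 mm, with loci confirmed by MRI. Rats were anaesthetised with isoflurane in 200 mL/min oxygen and fitted with venous and arterial catheters. Imaged on a microPET R4 scanner; one tumour-bearing and one healthy rat were scanned.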

| IC50 (GSTA1 (GST-α)) [µM] | IC50 (GSTP1 (GST-π)) | Structure (SMILES) | Accumulation in C6 glioma tumor loci (PET) (C6 glioma tumor) |
| --- | --- | --- | --- |
| 17.5 | 6.02 µM and 6 µM | C=C(CC)C(=O)c1ccc(OCC(=O)NCCCCF)c(Cl)c1Cl [FBuEA, fluorobutyl ethacrynic amide] | – |
| – | – | Cc1cn([C@H]2C[C@H]([18F])[C@@H](CO)O2)c(=O)[nH]c1=O [[^18F]FLT, 3′-deoxy-3′-[^18F] fluorothymidine] | tumor sites were targeted |
